≈ marks a conversion by molar mass, not a printed value.
Legend:
Staphylococcus aureus [1] = assay: Antibacterial activity against 5 x 10^5 CFU/ml epidemic methicillin-resistant Staphylococcus aureus EMRSA-16 after 18 hrs by MTT assay; type: functional; details: EMRSA-16, 18 h
Method in brief: (§1)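 Strains grown on nutrient agar 24 h at 37 °C; inoculum adjusted to 0.5 McFarland in normal saline. Compounds dissolved in DMSO, diluted in Mueller-Hinton broth to a 512 μg/mL starting concentration, then two-fold serially diluted in MHB supplemented with Mg2+ (10 mg/L) and Ca2+ (20 mg/L). Incubated 18 h at 37 °C; MIC read as lowest concentration with no visible growth, confirmed by MTT (20 min, 37 °C). Triplicates.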

Staphylococcus aureus [2] = assay: Antibacterial activity against 5 x 10^5 CFU/ml macrolide-resistant Staphylococcus aureus RN4220 expressing MsrA macrolide efflux protein after 18 hrs by MTT assay; type: functional; details: RN4220, 18 h; method in brief: as §1
Staphylococcus aureus [3] = assay: Antibacterial activity against 5 x 10^5 CFU/ml epidemic methicillin-resistant Staphylococcus aureus EMRSA-15 after 18 hrs by MTT assay; type: functional; details: EMRSA-15, 18 h; method in brief: as §1
Staphylococcus aureus [4] = assay: Antibacterial activity against 5 x 10^5 CFU/ml Staphylococcus aureus ATCC 25923 after 18 hrs by MTT assay; details: ATCC 25923, 18 h
Staphylococcus aureus [5] = assay: Antibacterial activity against 5 x 10^5 CFU/ml multi-drug-resistant Staphylococcus aureus SA1199B expressing NorA quinolone efflux protein after 18 hrs by MTT assay; type: functional; method in brief: as §1
Staphylococcus aureus [6] = assay: Antibacterial activity against 5 x 10^5 CFU/ml multi-drug-resistant Staphylococcus aureus XU212 expressing TetK tetracycline efflux protein after 18 hrs by MTT assay; type: functional; details: XU212, 18 h; method in brief: as §1

SMILES | MIC (Staphylococcus aureus [1]) [µg/mL] | MIC (Staphylococcus aureus [2]) [µg/mL] | MIC (Staphylococcus aureus [3]) [µg/mL] | MIC (Staphylococcus aureus [4]) [µg/mL] | MIC (Staphylococcus aureus [5]) [µg/mL] | MIC (Staphylococcus aureus [6]) [µg/mL]
C=C(C)[C@H]1C[C@@H](O)[C@]2(C)C/C=C(\C)CC/C=C(\C)CC[C@@H]12 | 2 (≈ 6.93 µM) | 4 (≈ 13.9 µM) | 2 (≈ 6.93 µM) | 4 (≈ 13.9 µM) | 2 (≈ 6.93 µM) | 4 (≈ 13.9 µM)
CCn1cc(C(=O)O)c(=O)c2cc(F)c(N3CCNCC3)cc21 [NORFLOXACIN] | 128 (≈ 401 µM) | 0.5 (≈ 1.57 µM) | 0.5 (≈ 1.57 µM) | 0.5 (≈ 1.57 µM) | 32 (≈ 100 µM) | 8 (≈ 25.1 µM)
C=C(C)[C@@H]1CC[C@]2(C)/C=C/[C@H](C)CC/C=C(\C)CC[C@@H]12 | > 128 | > 128 | > 128 | > 128 | > 128 | > 128
C=C(C)[C@H]1CC[C@]2(C)C/C=C(\C)CC[C@@H]3O[C@@]3(C)CC[C@@H]12 | 4 (≈ 13.9 µM) | > 128 | 128 (≈ 444 µM) | > 128 | > 128 | > 128
C=C(C)[C@@H]1CC(=O)[C@]2(C)C/C=C(\C)CC/C=C(\C)CC[C@@H]12 | > 128 | > 128 | > 128 | > 128 | > 128 | > 128
C/C1=C\C[C@@]2(C)CC[C@H](C(C)(C)O)[C@@H]2CC/C(C)=C/CC1 | 8 (≈ 27.5 µM) | 64 (≈ 220 µM) | 32 (≈ 110 µM) | 32 (≈ 110 µM) | 32 (≈ 110 µM) | 64 (≈ 220 µM)
C=C(C)[C@H]1C[C@H](OC(C)=O)[C@]2(C)C/C=C(\C)CC/C=C(\C)CC[C@@H]12 | > 128 | > 128 | > 128 | > 128 | > 128 | > 128
C/C1=C\C[C@@]2(C)CC[C@@](O)(C(C)C)[C@@H]2CC/C(C)=C/CC1 | 8 (≈ 27.5 µM) | 8 (≈ 27.5 µM) | 8 (≈ 27.5 µM) | 8 (≈ 27.5 µM) | 16 (≈ 55.1 µM) | 16 (≈ 55.1 µM)
C=C(C)[C@H]1CC[C@]2(C)C/C=C(\C)CC/C=C(\C)CC[C@@H]12 | 16 (≈ 58.7 µM) | 128 (≈ 470 µM) | 128 (≈ 470 µM) | 64 (≈ 235 µM) | 128 (≈ 470 µM) | 128 (≈ 470 µM)
C=C(C)[C@H]1CC[C@]2(C)C[C@@H]3O[C@@]3(C)CC/C=C(\C)CC[C@@H]12 | 32 (≈ 111 µM) | > 128 | > 128 | > 128 | > 128 | > 128
CC(=O)O[C@H]1C/C(C)=C/CC[C@@H](C)/C=C/[C@@]2(C)CC[C@@H](C(C)(C)O)[C@H]12 | 64 (≈ 184 µM) | > 128 | > 128 | > 128 | > 128 | > 128
C=C(C)[C@H]1C[C@H](OC(C)=O)[C@]2(C)C[C@@H]3O[C@@]3(C)CC/C=C(\C)CC[C@@H]12 | 32 (≈ 92.3 µM) | 64 (≈ 185 µM) | 128 (≈ 369 µM) | 32 (≈ 92.3 µM) | 64 (≈ 185 µM) | 128 (≈ 369 µM)
C=C(C)[C@H]1CC(=O)[C@]2(C)C/C=C(\C)CC[C@@H]3O[C@@]3(C)CC[C@@H]12 | > 128 | > 128 | > 128 | > 128 | > 128 | > 128
C=C(C)[C@H]1CC(=O)[C@]2(C)C/C=C(/C)CC/C=C(\C)CC[C@@H]12 | > 128 | > 128 | > 128 | > 128 | > 128 | > 128
C=C(C)[C@H]1CC(=O)[C@]2(C)C/C=C(/C)CC[C@@H]3O[C@@]3(C)CC[C@@H]12 | > 128 | > 128 | > 128 | > 128 | > 128 | > 128
C=C(C)[C@H]1CC(=O)[C@]2(C)C/C=C(\C)CC/C=C(\C)CC[C@@H]12 | 16 (≈ 55.9 µM) | > 128 | > 128 | > 128 | 128 (≈ 447 µM) | > 128
C=C(C)[C@H]1C[C@H](O)[C@]2(C)C/C=C(\C)CC/C=C(\C)CC[C@@H]12 | 8 (≈ 27.7 µM) | 64 (≈ 222 µM) | 64 (≈ 222 µM) | 128 (≈ 444 µM) | 32 (≈ 111 µM) | 64 (≈ 222 µM)
C/C1=C\CC[C@@H](C)/C=C/[C@@]2(C)CC[C@@H](C(C)(C)O)[C@@H]2CC1 | 16 (≈ 55.1 µM) | 64 (≈ 220 µM) | 64 (≈ 220 µM) | 64 (≈ 220 µM) | 64 (≈ 220 µM) | 64 (≈ 220 µM)
C=C(C)[C@H]1CC(=O)[C@]2(C)C[C@@H]3O[C@@]3(C)CC/C=C(\C)CC[C@@H]12 | > 128 | 128 (≈ 423 µM) | > 128 | > 128 | > 128 | > 128

Reference: ChEMBL document CHEMBL1687851, “Dolabellanes with antibacterial activity from the brown alga Dilophus spiralis” (2011)
